Compound activity from PubChem BioAssay.
VIM-2 inh – blocks Pseudomonas aeruginosa VIM-2 metallo-beta-lactamase; purified VIM-2, nitrocefin hydrolysis, epi-absorbance fluorescence; inhibition, % at 5.6 µM; hit rate 0.89% among 290,000; AID 1527;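 active means inhibition above the mean of all tested compounds plus 3 SD, cutoff set per screening run, cut at about 7.5% in these data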;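 further: red hydrolysis product quenches plate fluorescence so inhibitors raise well fluorescence; 0% = enzyme with DMSO and 100% = DMSO without enzyme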
IMP-1 inh – inhibitors of Pseudomonas aeruginosa IMP-1 metallo-beta-lactamase | purified IMP-1, nitrocefin hydrolysis, epi-absorbance fluorescence | inhibition, % at 5.6 µM | hit rate 0.45% among 290,000;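 active means inhibition above the mean plus 3 SD of all compounds in the same screening run, cut at about 4.5% in these data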;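 further: 0% = IMP-1 with DMSO and 100% = DMSO wells lacking enzyme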
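System: purified IMP-1; amount: IMP-1 0.2 nM before substrate addition; compound: single dose, 5.6 µM; times: 25 °C, 15 min preincubation, 25 min reaction; signal: Epi-absorbance via hydrolysed-nitrocefin quenching of white-plate fluorescence, 480/530 nm, EDTA stop; benchmarks: DMSO with and without IMP-1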
ANO1 block – inhibitors of mouse TMEM16A calcium-activated chloride channel; Q8BHY3; HEK293 TMEM16A/YFP iodide influx fluorescence, ionomycin; normalized B-score (activity score, 25-100; higher = stronger inhibition) at 10 µM; hit rate 1.2% among 310,000; AID 588511;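 active means ratio plate-corrected score three or more library SD toward inhibition, starting fluorescence score within five deviations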;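 further: score derived from kinetic fluorescence span divided by baseline fluorescence per well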
CHT inh – inhibitors of human choline transporter CHT; Q9GZV3; CHT-expressing cells, membrane potential dye, choline response; hits give low values; B-score at 10 µM; hit rate 0.86% among 310,000; AID 488975;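 active means B-score over 3 SD under the library average, and starting fluorescence ratio not unusually high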;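 further: choline stimulus applied at its EC90 after an EC20 pre-addition; B-score computed on integrated fluorescence ratio after choline addition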
TMEM16A act – mouse TMEM16A channel activation, primary screen; hit rate 0.3% among 340,000; Q8BHY3; B-score at 10 µM; HEK293 TMEM16A/YFP-H148Q/I152L, iodide quench fluorescence; hits give low values;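 active means fluorescence-ratio B-score plate-corrected deviation score at least 3 library SD below zero, with starting fluorescence score within 5 deviations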;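 further: channel opened by trigger with iodide after compound preincubation; score built on the fluorescence ratio of max minus min over baseline; more negative score means more quench and so TMEM16A activation or potentiation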
CHT PAM – allosterically activates the human high affinity choline transporter | B-score at 10 µM | AID 488977 | Q9GZV3 | hit rate 0.49% among 310,000 | CHT-expressing cells, membrane potential dye, choline EC20; hits give high values; LV-AA mutant CHT in HEK293 cells;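 active means initial fluorescence not abnormally high and integrated response B-score, plate-corrected, over 3 SD above library mean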
VIM-2 inh confirm – VIM-2 inhibition, confirmation assay; shares compounds with IMP-1 inh; purified VIM-2 enzyme, nitrocefin absorbance; inhibition, % at 5.6 µM; hit rate 73% among 200; AID 1860; in the data active means inhibition above about 8%;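 further: 0% = enzyme with vehicle and 100% = no enzyme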
TEM-1 counter – blocks E. coli TEM-1 beta-lactamase, VIM-2 IMP-1 counter-screen | shares compounds with IMP-1 inh | nitrocefin absorbance inhibition | inhibition, % at 5.6 µM | hit rate 50% among 200; in the data active means inhibition above about 0.66%
Target sequence (P62593 whole entry, looked up): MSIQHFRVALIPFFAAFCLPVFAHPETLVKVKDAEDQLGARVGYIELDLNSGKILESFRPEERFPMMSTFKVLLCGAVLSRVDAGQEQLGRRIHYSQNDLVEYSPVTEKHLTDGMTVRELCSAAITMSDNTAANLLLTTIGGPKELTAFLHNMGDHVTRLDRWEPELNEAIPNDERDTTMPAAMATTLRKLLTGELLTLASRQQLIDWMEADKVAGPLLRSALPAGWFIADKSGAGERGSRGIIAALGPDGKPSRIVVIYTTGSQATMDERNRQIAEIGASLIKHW
IMP-1 inh conf – confirmation of P. aeruginosa IMP-1 metallo-beta-lactamase inhibitors | inhibition, % at 5.6 µM | purified IMP-1 enzyme, absorbance substrate hydrolysis | shares compounds with IMP-1 inh | AID 2189 | hit rate 60% among 200; in the data active means inhibition above about 4.9%;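 further: 0% = enzyme with vehicle and 100% = vehicle without enzyme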
CHT activ conf – confirmation of human choline transporter (CHT) activators; shares compounds with CHT PAM; CHT-expressing cells, membrane potential dye fluorescence (FDSS); % of choline EC20–EC90 response window; HEK293 expressing CHT LV-AA mutant; choline added at its EC20; AID 504833; hit rate 91% among 2,500; activation, % at 10 µM;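 active means primary screen active, with duplicate mean activation above negative control mean plus 3 SD, cut at about 11% in these data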
HEK293 MP dye – CHT activator counter-screen hit in parental HEK293 cells. shares compounds with CHT PAM. membrane potential dye fluorescence (FDSS); measured after EC20 choline addition. ratio readout change at 10 µM, hits read low. hit rate 62% among 2,500. AID 623908;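 active means duplicate-averaged ratio beyond 3 SD from buffer wells, up or down, though filed actives are nearly all decreases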
An asterisk follows results filed as active; i = inactive; / = no result shown; + = active, no number. An excerpt weighted towards active compounds, which were near 3.4% of everything screened.

SMILES	VIM-2 inh	IMP-1 inh	ANO1 block	CHT inh	TMEM16A act	CHT PAM	VIM-2 inh confirm	TEM-1 counter	IMP-1 inh conf	others
CCCCc1c(C)nc2ccc(Br)cc2c1SC(N)N	-2.4	-1.8	/	/	i	/	/	/	/
FC(F)Oc1ccc(-n2cc(-c3ccccc3)[n+]3c2CCCCC3)cc1	-3.0	-2.9	i	i	i	i	/	/	/
COC(=O)CN(C)C(=O)c1ccc2nc(Cc3cccc(Cl)c3)oc2c1	1.9	0.1	i	i	i	i	/	/	/
COCCNC(=O)CSc1nnc(NC(=O)C2CC(=O)N(c3ccccc3OC)C2)s1 (stereo unspecified)	-1.6	-1.9	i	i	i	i	/	/	/
CCOC(=O)N1C(=O)c2cc(OC)ccc2S1(=O)=O	9.4*	37.9*	i	i	i	i	3.4	1.5*	5.3*
O=C1c2ccccc2-c2onc3ccc(NCCCn4ccnc4)c1c23	55.0*	4.6*	i	i	/	i	88.8*	69.2*	55.9*
Clc1ccc2nc3c4ccccc4cnn3c2c1	1.7	-2.2	i	i	i	i	/	/	/
COc1ccccc1NC(=O)c1ccc(N2CC3CC(C2)c2cccc(=O)n2C3)c(NC(=O)c2ccncc2)c1 (stereo unspecified)	-2.6	-0.3	i	i	i	i	/	/	/
Cc1cc2nc3c(=O)[nH]c(=O)[nH]c3nc2c([N+](=O)[O-])c1N	12.4*	12.2*	/	/	i	/	11.1*	19.8*	4.3
S=c1[nH]nc(-c2cc(-c3ccccc3)n[nH]2)n1/N=C/c1ccccc1	-3.1	-2.5	i	i	i	i	/	/	/
CCOC(=O)Cc1ccc(NC(=O)c2ccccc2Br)cc1	-4.0	-1.6	i	i	i	i	/	/	/
COCCCn1c(=NC(=O)c2ccccc2)c(C#N)cc2c(=O)n3cccc(C)c3nc21	9.3*	8.5*	i	i	i	i	17.6*	31.6*	11.2*
COc1ccc(N(CC(=O)NC2CC2)S(=O)(=O)c2ccccc2)cc1	0.5	-2.7	i	i	i	i	/	/	/
O=C(CNCc1ccc(Cl)cc1)Nc1cc(S(=O)(=O)N2CCCC2)ccc1Cl	/	/	/	/	i	/	/	/	/
CC(=O)OCCn1c2nc(=O)[nH]c(=O)c-2nc2cc(C)c(C)cc21	32.9*	10.1*	i	i	i	i	43.1*	112.4*	36.7*
Cc1n[nH]c(C)c1N1C(=O)c2cccc3c(N4CCCCCC4)ccc(c23)C1=O	20.2*	16.2*	i	i	i	i	27.4*	20.8*	9.3*
Cc1ccc2c(c1)c(/C=C/c1cc[n+](C)cc1)c(C)n2C	25.7*	8.4*	i	i	i	i	30.8*	-1.6	2.7
CCOC(=O)c1c2c3c(cccc3n(C)c1=O)C(=O)c1ccccc1-2	14.7*	21.0*	i	i	i	i	19.6*	1.4*	7.9*
c1ccc2c(c1)ccc1nnc(-c3ccc4c(c3)OCO4)n12	4.7	-0.6	i	i	i	i	/	/	/
CCn1c(SCC(=O)c2c(N)n(C3CC3)c(=O)[nH]c2=O)nc2cc(S(N)(=O)=O)ccc21	/	/	/	/	i	/	/	/	/
O=C(Nc1ccc2oc(-c3ccccc3F)nc2c1)c1ccc([N+](=O)[O-])o1	12.4*	41.5*	i	i	i	i	8.5*	7.1*	24.3*
CC(=O)OCC1CC(COC(C)=O)C(COC(C)=O)CC1COC(C)=O (stereo unspecified)	/	/	/	/	i	/	/	/	/
COc1cccc(C2Nc3ccc4ccccc4c3C3=C2C(=O)CC(C)(C)C3)c1OCC(=O)O (stereo unspecified)	9.5*	10.6*	i	i	i	i	8.1*	-0.7	3.7
Clc1cccc(-c2csc(Nc3cccnc3)n2)c1	-0.7	-1.3	i	i	i	i	/	/	/
CCOC(=O)N1CCN(C(=O)Cn2nc(C)c3sc4ccccc4c3c2=O)CC1	2.5	-2.5	i	i	i	i	/	/	/
SMILES	VIM-2 inh	IMP-1 inh	ANO1 block	CHT inh	TMEM16A act	CHT PAM	VIM-2 inh confirm	TEM-1 counter	IMP-1 inh conf	others
S=C(Nc1ccc(Oc2ccccc2)cc1)NC1CCCC1	-4.0	-3.3	i	i	i	i	/	/	/
CC(c1ccccc1)n1c(-c2ccccc2F)n[nH]c1=S (stereo unspecified)	9.1*	6.4*	i	i	i	i	10.6*	-4.2	2.2
CN(/N=C/c1ccc(-c2ccc([N+](=O)[O-])cc2)o1)c1ccccc1	26.2*	30.1*	i	i	i	i	17.3*	26.7*	16.3*
Cc1cc(C)n2nc3nc4c(cc3c2n1)CCCC4	10.6*	5.0*	i	i	i	6.96*	14.9*	-0.8	-1.1	CHT activ conf=41.3*;HEK293 MP dye=-47.3*
CCC(c1c(C)n(C)n(-c2ccccc2)c1=O)c1c(C)n(C)n(-c2ccccc2)c1=O	36.3*	39.2*	i	i	i	i	-2.5	-4.3	-3.6
COc1ccc(-c2cc3c(=O)n(CC(=O)NCc4ccccc4OC)ncn3n2)cc1	-2.2	-3.2	i	i	i	i	/	/	/
CNc1ccc2c3c(cccc13)C(=O)N(C)C2=O	49.9*	44.2*	i	i	i	i	75.8*	87.0*	59.3*
COC(=O)C1C(c2ccccc2)C=CC(c2ccccc2)C1C(=O)O (stereo unspecified)	8.7*	60.7*	i	i	i	i	3.5	-4.2	38.8*
